Bioassay records deposited in PubChem BioAssay by Sanford-Burnham Center for Chemical Genomics.
Sampled rows, rich in hits. Any-hit rate of the full collection: about 1.5%.
APJ antagonist = blocks the human apelin receptor APJ | P35414 | CHO-K1 APJ beta-arrestin complementation, luminescence | inhibition, % at 20 µM | actives 0.32% (n = 330,000) | AID 2521;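 active = inhibition above about 40% at 20 µM, limit read from the data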;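 note: cells challenged with 10 nM apelin-13 agonist together with compound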
EBI2 antag = blocks human EBI2 receptor beta-arrestin signaling. inhibition, % at 5 µM. EBI2 beta-arrestin recruitment, luminescence, 7a,25-OHC stimulated. actives 0.81% (n = 360,000). P32249. AID 651636; in the data active = inhibition above about 38%;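 note: enzyme fragment complementation signal reports receptor beta-arrestin coupling in cells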
Target sequence (P32249 whole entry, looked up, the tested form may be a part): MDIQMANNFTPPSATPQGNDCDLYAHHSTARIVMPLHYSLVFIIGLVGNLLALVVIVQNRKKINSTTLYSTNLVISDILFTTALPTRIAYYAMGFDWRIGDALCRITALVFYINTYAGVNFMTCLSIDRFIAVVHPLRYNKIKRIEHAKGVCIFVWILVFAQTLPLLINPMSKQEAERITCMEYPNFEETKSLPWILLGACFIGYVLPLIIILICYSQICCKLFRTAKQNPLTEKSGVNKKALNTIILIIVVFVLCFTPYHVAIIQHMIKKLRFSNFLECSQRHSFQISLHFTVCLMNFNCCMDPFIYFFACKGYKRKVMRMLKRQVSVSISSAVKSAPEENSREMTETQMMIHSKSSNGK
CXCR6 block = blocks human CXCR6 beta-arrestin recruitment | inhibition, % at 20 µM | O00574 | CHO-K1 PathHunter CXCR6 beta-arrestin, luminescence | actives 0.36% (n = 360,000) | AID 602244; in the data active = inhibition above about 34%, passing the limit was not always enough;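 note: antagonist mode with CXCL16 agonist at 10 nM final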
APJ agonist = agonists of human APJ apelin receptor. P35414. CHO-K1 APJ PathHunter beta-arrestin, luminescence; 0% DMSO wells, 100% apelin. activation, % at 20 µM. actives 0.11% (n = 330,000);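 active = activation more than six SD over the plate average, tested at 20 µM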
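Material: engineered CHO-K1 APJ arrestin reporter cells; amount: 1000 CHO-K1 reporter cells seeded per well; incubation: compound stimulation 90 min at 25 °C, detection 60 min; signal: luminescent beta-gal fragment complementation, chemiluminescent substrate; read-out basis: APJ agonist activity; controls: DMSO-only wells as negative, 10 nM Apelin-13 as positive control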
CCR6 antag = CCR6 (human) receptor antagonism; P51684; CHO-K1 CCR6 PathHunter beta-arrestin, luminescence, CCL20-stimulated; inhibition, % at 20 µM; actives 0.49% (n = 340,000); AID 493098;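 active = compounds whose inhibition of the agonist-driven luminescence signal at 20 µM reaches about 50%, limit read from the data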;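 note: cells stimulated with CCL20 at 14 nM final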
APJ antag confirm = APJ receptor antagonism confirmation; shares compounds with APJ antagonist; APJ beta-arrestin recruitment, luminescence, antagonist mode; inhibition, % at 20 µM; actives 66% (n = 950); in the data active = inhibition above about 50%
Numbers stand for hits; i = inactive; nt = no result given.

SMILES | APJ antagonist | EBI2 antag | CXCR6 block | APJ agonist | CCR6 antag | APJ antag confirm
O=C(C[C@@H]1C=C[C@H](NS(=O)(=O)c2ccccc2F)[C@@H](CO)O1)NCCCN1CCOCC1 | nt | i | nt | nt | nt | nt
CC(C)c1ccc(/C=C/C(=O)N2CCCCCC2)cc1 | i | i | i | i | i | nt
O=C(C[N+]1(CC#Cc2ccccc2)CCCCC1)c1ccc(Cl)cc1 | 57 | i | i | i | i | i
C=CCN(c1ccccc1)S(=O)(=O)c1ccc2c(c1)NC(=O)C(C)C(=O)N2 (centres undefined) | i | i | i | i | i | nt
C[C@@H](NCCCn1cnc2c(OCc3ccccc3)ncnc21)c1cccc2ccccc12 | nt | i | i | nt | i | nt
Cn1/c(=N/NC(=O)c2ccccc2Br)sc2ccccc21 | i | i | i | i | i | nt
CCOC(=O)c1c(-c2ccc(-c3ccccc3)cc2)csc1NC(=O)CNCCN(C)C | 42.9 | i | i | i | 78.3 | 95.7
CCn1cc(CNC(=S)Nc2cccc3ccccc23)cn1 | i | i | i | i | i | nt
Cn1c(CCNC(=O)c2ccco2)nc2cc(NC(=O)c3ccccc3Cl)ccc21 | i | i | i | i | i | nt
COc1ccc(NC(=S)NNc2ccc(S(=O)(=O)Nc3ccccc3C(=O)O)cc2[N+](=O)[O-])cc1 | 56 | i | 43 | i | 68 | 100
CCNC(=O)C1(C)CCN(C(=O)c2ccc3snnc3c2)C1 (centres undefined) | nt | i | i | nt | nt | nt
COc1ccc(NC2(c3ccc(Cl)cc3)C(=O)c3ccccc3C2=O)cc1 | 62 | i | i | i | 74 | 73
Cc1ccc(C2=NC(=O)/C(=C/c3cc(O)c(O)c(Br)c3)S2)cc1 | i | i | i | i | i | nt
CN(N)c1ccc2c(C(F)(F)F)cc(C(F)(F)F)nc2n1 | i | i | i | i | i | nt
CC(C)(C)C1c2[nH]c3ccccc3c2CCN1Cc1cccc(OCCO)c1 (centres undefined) | i | i | i | i | i | nt
O=C(c1cc2ccccc2o1)N1CCCC1 | i | i | i | i | i | nt
CCOC(=O)/C=C/S(=O)(=O)c1ccc(NC(C)=O)cc1 | 44 | i | i | i | i | 83
Cc1cccn2c(=O)c3cc(C(=O)NC4CCCCC4)c(=N)n(Cc4ccccc4)c3nc12 | 51.9 | i | i | i | i | i
CC(=O)c1ccc(N2CCN(C(=O)c3ccc4[nH]c(C)c(C)c4c3)CC2)cc1 | i | i | i | i | i | nt
CCNC(=O)c1ccc(C2SCC(=O)N2CCc2ccccc2)cc1 (centres undefined) | i | i | i | i | i | nt
Cc1ccc(C(=O)CNc2cccc(Cl)c2)cc1 | 65.9 | i | i | i | i | 77.1
Cc1ccc(S(=O)(=O)Nc2ccc3c4c(cccc24)CC3)c(C)c1 | i | i | i | i | i | nt
COc1ccc(C=C2C(=O)c3ccccc3C2=O)cc1O | 44.6 | i | i | i | i | 59.4
CC(=O)c1ccc(N=Nc2ccc(N)cc2)cc1 | 46.3 | i | i | i | i | i
CCC[N+](CC#Cc1ccccc1)(CCC)CC(=O)c1ccc(Cl)cc1 | 60 | i | i | i | i | 53
SMILES | APJ antagonist | EBI2 antag | CXCR6 block | APJ agonist | CCR6 antag | APJ antag confirm
Cc1cccc(C2CC3(CC(C)(C)NC(=S)N3)Oc3cc(O)ccc32)c1 (centres undefined) | i | i | i | i | i | nt
O=C(Nc1cc(Cl)ccc1N1CCOCC1)c1ccc(Br)o1 | i | i | i | i | i | nt
C=CCN1C(=O)/C(=C/C=C2/N(CC)c3ccc(S(=O)(=O)N(C)C)cc3N2CC)SC1=S | 52.0 | i | i | i | 63.6 | 106.5
CCN(CC)CC(=O)c1c(N)n(Cc2ccccc2)c(=O)n(C)c1=O | i | i | i | i | i | nt
Cc1ccc2cccc(NS(=O)(=O)c3ccccc3)c2n1 | 63.2 | nt | nt | i | i | 57.1
CCn1cc(S(=O)(=O)Nc2cccnc2)cn1 | 44.5 | i | i | i | i | i
CC1(O)CC(c2ccc(Cl)cc2)=NN1C(=O)c1ccc([N+](=O)[O-])cc1 (centres undefined) | 41 | i | i | i | 68 | 70
CCC(c1nnnn1-c1c(C)cccc1C)N1CCN(CC)CC1 (centres undefined) | nt | i | i | nt | nt | nt
Cc1ccnc(NS(=O)(=O)c2cc(-c3cc(C)no3)ccc2C(C)C)c1 | i | i | i | i | i | nt
O=C(C[N+]1(CC#Cc2ccccc2)CCOCC1)c1ccc(Cl)cc1 | 90 | i | 42 | i | 62 | 108
Cc1cccc(NC(=S)NNC(=O)c2cccc([N+](=O)[O-])c2)c1 | i | i | i | i | i | nt
CC(C)Cc1nc2oc3c(Cl)ncnc3c2c2c1CCC2 | 40.8 | 48.3 | i | i | i | 86.4
CNC(=S)Nc1ccc(OC(F)(F)F)cc1 | i | i | i | i | i | nt
O=S(=O)(c1cccc(Cl)c1Cl)N1CCCCC1 | 40.4 | i | i | i | i | i
O=C(/C=C/c1cccc([N+](=O)[O-])c1)N1CCN(c2ccccn2)CC1 | i | i | i | i | i | nt
CCOc1cc([N+](=O)[O-])cc(/C=N/NC(=O)c2c(-c3ccccc3)noc2C)c1O | 41.2 | i | i | i | i | i
CCCN(CCC)C(=S)NC(=O)c1ccc(-c2ccccc2)cc1 | 45 | i | i | i | i | i
COc1ccc(C)cc1N(CC(=O)NC1CCCC1)C(=O)Cn1nnc(-c2ccc(C)o2)n1 | i | i | i | i | i | nt
O=C1N/C(=N\S(=O)(=O)c2ccccc2)S/C1=C\c1cc([N+](=O)[O-])ccc1O | i | i | i | i | i | nt
Nc1nc2c(c(=O)[nH]1)C(c1ccccc1)C1=C(N2)c2ccccc2C1=O (centres undefined) | 45 | i | i | i | i | i
O=[N+]([O-])c1ccc(NN=Cc2cccc(O)c2)nc1 | nt | i | i | nt | i | nt
O=C1NC[C@@H](Cc2cccc3ccccc23)N(CCc2cccc(F)c2)C1=O | nt | i | i | nt | nt | nt
N#CC(c1cccc(Cl)c1)c1ccc2c(C(F)(F)F)cc(C(F)(F)F)nc2n1 (centres undefined) | 46 | i | i | i | i | 76
Cc1cccc(/C=C/C(=O)c2ccc(N3CCOCC3)cc2)c1 | i | nt | nt | i | nt | nt
C=CCN(CC=C)Cc1c(O)ccc2c1oc(=O)c1ccccc12 | 47 | i | i | i | i | 78
SMILES | APJ antagonist | EBI2 antag | CXCR6 block | APJ agonist | CCR6 antag | APJ antag confirm
C=CCn1c(=O)[nH]c2cc(C(=O)N3CC=C(c4ccccc4)CC3)ccc2c1=O | 52.5 | i | i | i | i | i
C=CCN1C(=O)/C(=C\C=C2\N(C)c3ccccc3C2(C)C)SC1=S | 57.0 | i | i | i | 71.3 | 81.9
Cc1ccnc2nc(C(=O)Nc3cc(Cl)ccc3N3CCOCC3)nn12 | 57 | i | i | i | i | i
O=C(COc1ccc(F)cc1)N/N=C/c1cccc2cccnc12 | i | i | i | i | i | nt
O=S(=O)(Nc1cccc2cccnc12)c1ccccc1 | 88.7 | 62.0 | 68.9 | i | 90.2 | 71.6
Cc1cccc2cc3c(N)c(C(=O)N4CCOCC4)sc3nc12 | 51 | i | i | i | i | i
COC(=O)c1c(C)[nH]c(C(=O)OCC(=O)c2ccc(C)s2)c1C | i | i | i | i | i | nt
COc1cc(SC)ccc1C(=O)OCC(=O)NCC(C)C | 41 | i | i | i | i | i
CN1CCN(NC(=O)/C=C/c2cccc(Cl)c2)CC1 | i | i | i | i | i | nt
